Measurements collected from several papers.
Protocols differ between the studies behind these lines.
Fructose-1,6-bisphosphatase 1 G27P: Fructose-1,6-bisphosphatase 1 (Mus musculus, UniProt Q9QXD6, G27P)
NPSR1: Neuropeptide S receptor (NPSR1, Homo sapiens, UniProt Q6W5P4)
TPR: Trypanothione reductase (TPR, Trypanosoma cruzi, UniProt P28593)
GRM3: Metabotropic glutamate receptor 3 (GRM3, Homo sapiens, UniProt Q14832)
SLC6A2: Sodium-dependent noradrenaline transporter (SLC6A2, Homo sapiens, UniProt P23975)
Dual specificity calcium/calmodulin-dependent 3',5'-cyclic nucleotide phosphodiesterase 1B: Dual specificity calcium/calmodulin-dependent 3',5'-cyclic nucleotide phosphodiesterase 1B (Homo sapiens, UniProt Q01064)
Aldo-keto reductase family 1 member A1: Aldo-keto reductase family 1 member A1 (Rattus norvegicus, UniProt P51635)
PTPN12: Tyrosine-protein phosphatase non-receptor type 12 (PTPN12, Homo sapiens, UniProt Q05209)

O=S(=O)(Nc1nc2cc(Cl)ccc2o1)c1cc(Cl)ccc1Cl — IC50 (Fructose-1,6-bisphosphatase 1 G27P; enzyme activity; inhibitor): > 100 µM
Nc1ncnc2c1C(c1ccccc1)c1c(ccc3ccccc13)O2 (stereo not drawn) — IC50 (NPSR1; cAMP; antagonist; TR-FRET): 7.72 µM
Nc1c(Cl)cccc1C(=O)Nc1ccccc1C(=O)O — IC50 (srtA (Staphylococcus aureus, UniProt Q2FV99); enzyme activity; inhibitor): 59.7 µM
N=c1n(CCN2CCCCC2)c2ccccc2n1CC(O)c1ccc(Cl)c(Cl)c1 (stereo not drawn) — IC50 (TPR; enzyme activity; inhibitor): ≤ 10 µM
COc1ccc2c(Oc3ccc4c(C(=O)Nc5ccccc5N)cccc4c3)ccnc2c1 — IC50 (Tyrosine-protein kinase Fgr (FGR, Homo sapiens, UniProt P09769); enzyme activity; inhibitor): > 0.5 µM
COc1ccc(-c2cc(C(N)=O)ncc2OCc2noc(C)n2)c(F)c1 — IC50 (GRM3; ion flux; antagonist): > 10 µM
OC1c2ccccc2CCc2ccccc21 — IC50 (TPR; enzyme activity; inhibitor; absorbance): > 100 µM
CCN(CC)CCn1c(=N)n(CC(=O)c2ccc(C)cc2)c2ccccc21 — IC50 (TPR; enzyme activity; inhibitor): ≤ 10 µM
BrCCCc1ccccc1 — IC50 (TPR; enzyme activity; inhibitor; absorbance): > 100 µM
Clc1ccc(C(c2ccccc2)c2nnnn2CCCCN2CCC(Cc3ccc(Cl)c(Cl)c3)CC2)cc1 (stereo not drawn) — IC50 (SLC6A2; transporter uptake; inhibitor): 0.78 µM
COc1ccc(-c2cc(C(N)=O)ncc2OCc2cn(C)cn2)c(F)c1 — IC50 (GRM3; ion flux; antagonist): > 10 µM
CSc1ccc(/C=C2/C(C)=C(CC(=O)O)c3cc(F)ccc32)cc1 — IC50 (Dual specificity calcium/calmodulin-dependent 3',5'-cyclic nucleotide phosphodiesterase 1B; enzyme activity; inhibitor): > 100 µM
c1ccc(CCC2CCN(CCCCn3nnnc3C(c3ccccc3)c3ccccc3)CC2)cc1 — IC50 (SLC6A2; transporter uptake; inhibitor): 0.274 µM
CCN(CC)CCn1c(=N)n(CCOc2ccccc2)c2ccccc21 — IC50 (TPR; enzyme activity; inhibitor): ≤ 10 µM
COc1ccc(-c2cc(C(N)=O)ncc2OCc2ccn(C)n2)c(F)c1 — IC50 (GRM3; ion flux; antagonist): > 10 µM
O=C(O)C1=CC(=C(c2ccc(O)c(C(=O)O)c2)c2ccc(O)c(C(=O)O)c2)C=CC1=O — IC50 (TPR; enzyme activity; inhibitor; absorbance): 0.176 µM
Nc1nccc2cc(CNC(=O)c3cnn(Cc4ccc(Cn5ccccc5=O)cc4)c3)ccc12 — IC50 (Plasma kallikrein (KLKB1, Homo sapiens, UniProt P03952); enzyme activity; inhibitor; with preincubation): 0.00059 µM
COc1ccc(-c2cc(C(N)=O)ncc2OCc2ccnc(C)c2)c(F)c1 — IC50 (GRM3; ion flux; antagonist): > 10 µM
NC(=O)c1cccc(-c2cccc(OC(=O)NC3CCCCC3)c2)c1 — IC50 (Cocaine esterase (CES2, Homo sapiens, UniProt O00748); enzyme activity; inhibitor): 0.072 µM
Cc1ccc(OCC(O)Cn2c(=N)n(CCN3CCCCC3)c3ccccc32)cc1 (stereo not drawn) — IC50 (TPR; enzyme activity; inhibitor): ≤ 10 µM
COc1cccc(C2c3c(ncn(-c4ccncc4)c3=N)Oc3ccc4ccccc4c32)c1 (stereo not drawn) — IC50 (NPSR1; cAMP; antagonist; TR-FRET): 19.4 µM
COc1ccc2nc(/N=C3/NC(=O)C(=Cc4ccc(O)cc4)S3)sc2c1 — IC50 (Aldo-keto reductase family 1 member A1; enzyme activity; inhibitor; absorbance; pH 7.2): 1.24 µM
CN(C)CCCN1c2ccccc2Sc2ccc(Cl)cc21 — IC50 (TPR; enzyme activity; inhibitor; absorbance): 6.32 µM
Fc1ccc(C(c2ccc(F)cc2)c2nnnn2CCCCN2CCC(c3ccccc3)CC2)cc1 — IC50 (SLC6A2; transporter uptake; inhibitor): 0.675 µM
OC(c1ccccc1)c1ccccc1 — IC50 (TPR; enzyme activity; inhibitor; absorbance): > 100 µM
CN1CCN(c2ccc(Nc3ncc4cc(C#N)c(=O)n(C5CCCC5)c4n3)cc2)CC1 — IC50 (MAP kinase-interacting serine/threonine-protein kinase 2 (MKNK2, Homo sapiens, UniProt Q9HBH9); enzyme activity; inhibitor): 4.41 µM
COc1ccc(-c2cc(C(N)=O)ncc2OCc2ccnc(F)c2)c(F)c1 — IC50 (GRM3; ion flux; antagonist): > 10 µM
COc1cccc(C2c3c(ncn(-c4ccc(F)cc4)c3=N)Oc3ccc4ccccc4c32)c1 (stereo not drawn) — IC50 (NPSR1; calcium signal; antagonist): 3.48 µM
c1ccc(CCCN2CCNCC2)cc1 — IC50 (TPR; enzyme activity; inhibitor; absorbance): 34.5 µM
O=C(Nc1ccn(Cc2ccc(O)cc2C(F)(F)F)n1)c1c(F)cccc1F — IC50 (Short transient receptor potential channel 3 (TRPC3, Homo sapiens, UniProt Q13507); ion current; inhibitor): > 10 µM
O=C(O)c1cc(O)c2c(c1)[C@H]([C@H]1c3cc(C(=O)O)cc(O)c3C(=O)c3c(O[C@@H]4O[C@H](CO)[C@@H](O)[C@H](O)[C@H]4O)cccc31)c1cccc(O[C@@H]3O[C@H](CO)[C@@H](O)[C@H](O)[C@H]3O)c1C2=O — IC50 (PTPN12; enzyme activity; inhibitor; fluorescence): 0.4 µM
COc1cccc(C2c3c(ncn(-c4cccc(C)c4)c3=N)Oc3ccc4ccccc4c32)c1 (stereo not drawn) — IC50 (NPSR1; calcium signal; antagonist): 4.38 µM
OC[C@@H]1[C@@H](O)[C@H](O)[C@@H](O)[C@@H]2O[C@H]12 — IC50 (bglA (Thermotoga maritima, UniProt Q08638); enzyme activity; inhibitor; pH 6.8; with preincubation): 0.37 µM
Fc1ccc(C(c2ccc(F)cc2)c2nnnn2CCCCN2CCN(Cc3ccccc3)CC2)cc1 — IC50 (SLC6A2; transporter uptake; inhibitor): 0.16 µM
COc1ccc(-c2nsc(NC(=O)[C@@H]3C[C@H]3C)c2C)cc1 — IC50 (GRM3; calcium signal; antagonist): > 12.5 µM
CO/N=C(\C(=O)N[C@@H]1C(=O)N2C(C(=O)O)=C(COC(C)=O)CS[C@H]12)c1csc(N)n1 — IC50 (PTPN12; enzyme activity; inhibitor; fluorescence): 70 µM
Clc1ccc(C(c2ccccc2)c2nnnn2CCCCN2CCN(CCCc3ccccc3)CC2)cc1 (stereo not drawn) — IC50 (SLC6A2; transporter uptake; inhibitor): 0.745 µM
Cc1ccc(C(=O)Nc2ccc(S(=O)(=O)O)c3cc(S(=O)(=O)O)cc(S(=O)(=O)O)c23)cc1NC(=O)c1cccc(NC(=O)Nc2cccc(C(=O)Nc3cc(C(=O)Nc4ccc(S(=O)(=O)O)c5cc(S(=O)(=O)O)cc(S(=O)(=O)O)c45)ccc3C)c2)c1 — IC50 (PTPN12; enzyme activity; inhibitor; fluorescence): 27 µM
COc1cc(/C=C2\SC(=O)NC2=O)cc(F)c1OCCNc1nc2c(cnn2C2CCCC2)c(=O)[nH]1 — IC50 (Dual specificity calcium/calmodulin-dependent 3',5'-cyclic nucleotide phosphodiesterase 1B; enzyme activity; inhibitor): 0.0151 µM
COc1ccccc1C1c2c(ncn(-c3ccccc3)c2=N)Oc2ccc3ccccc3c21 (stereo not drawn) — IC50 (NPSR1; calcium signal; antagonist): 5.52 µM
COc1ccc2nc(/N=C3/NC(=O)C(=Cc4cc(I)c(O)c(OC)c4)S3)sc2c1 — IC50 (Aldo-keto reductase family 1 member A1; enzyme activity; inhibitor; absorbance; pH 7.2): > 50 µM
CC(=O)N[C@@H](Cc1c[nH]c2ccccc12)C(=O)N[C@@H](CCC(=O)C=[N+]=[N-])C(=O)OC(C)C — IC50 (Glutaminase kidney isoform, mitochondrial (GLS, Homo sapiens, UniProt O94925); enzyme activity; inhibitor; radiometric): > 1000 µM
CN1c2c(nc(N)[nH]c2=O)NC[C@@H]1CNc1ccc(C(=O)N[C@@H](CCC(=O)O)C(=O)O)cc1 — IC50 (Folate receptor beta (FOLR2, Homo sapiens, UniProt P14207); cell-free assay; ELISA): 0.196 µM
Cc1cnc(-c2ccc(-c3ccc(NC(=O)Nc4c(F)cc(F)cc4F)cc3F)c3c2C(=O)NC3)[nH]1 — IC50 (Serine/threonine-protein kinase 10 (STK10, Homo sapiens, UniProt O94804); enzyme activity; inhibitor): 0.0433 µM
COc1ccc2nc(/N=C3/NC(=O)C(=Cc4ccc(O)c(OC)c4)S3)sc2c1 — IC50 (Aldo-keto reductase family 1 member A1; enzyme activity; inhibitor; absorbance; pH 7.2): 0.61 µM
N=c1c2c(ncn1-c1ccccc1)Oc1ccc3ccccc3c1C2c1ccc2c(c1)OCCO2 (stereo not drawn) — IC50 (NPSR1; cAMP; antagonist; TR-FRET): 3.07 µM
O=C1c2ccccc2-c2cccc3cccc1c23 — IC50 (PTPN12; enzyme activity; inhibitor): > 150 µM
N=c1c2c(ncn1-c1ccccc1)Oc1ccc3ccccc3c1C2c1ccc2c(c1)CCO2 (stereo not drawn) — IC50 (NPSR1; cAMP; antagonist; TR-FRET): 3.07 µM
Cn1ccc(COc2cnc(C(N)=O)cc2-c2ccc(F)cc2)n1 — IC50 (GRM3; ion flux; antagonist): > 10 µM
O=P(O)(O)OC[C@H]1O[C@@](CO)(OP(=O)(O)O)[C@@H](O)[C@@H]1O — IC50 (Fructose-1,6-bisphosphatase 1 G27P; enzyme activity; inhibitor): 1.52 µM
O=C(Oc1cc(O)cc2c1C[C@@H](OC(=O)c1cc(O)c(O)c(O)c1)[C@@H](c1cc(O)c(O)c(O)c1)O2)c1cc(O)c(O)c(O)c1 — IC50 (PTPN12; enzyme activity; inhibitor): 0.02 µM
COc1cccc(C2c3c(ncn(-c4cccc(C#N)c4)c3=N)Oc3ccc4ccccc4c32)c1 (stereo not drawn) — IC50 (NPSR1; calcium signal; antagonist): 4.38 µM
O=C1c2ccccc2C(=O)c2c(O)c(O)cc(O)c21 — IC50 (PTPN12; enzyme activity; inhibitor; fluorescence): 7 µM
Fc1ccc(C(c2ccc(F)cc2)c2nnnn2CCCCN2CCC(Cc3ccccc3)CC2)cc1 — IC50 (SLC6A2; transporter uptake; inhibitor): 0.298 µM
